# Statin myotox sup: protects C2C12 myotubes from simvastatin toxicity | ATP luminescence, 48 h; scaled: DMSO 0, geranylgeraniol control 100 | rescue of ATP level, % at 7.49 µM | 330,000 tested, 0.78% active | AID 602340;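 active = mean ATP rescue above about 67%, or every replicate alone reaching that limit, limit read from the data, passing the limit was not always enough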;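 note: myotubes were challenged with 10 µM simvastatin during compound exposure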
# PGC1a acetyl inh: lowers PGC1a acetylation signal in U2OS cells | AlphaScreen anti-acetyl-lysine; with virally co-expressed GCN5 acetyltransferase | inhibition, % at 15.6 µM | 350,000 tested, 0.17% active | AID 651687;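 active = every replicate shows inhibition of at least 40%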;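 note: 0% = neutral control wells and 100% = positive control wells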
# Cneo AK release: Cryptococcus neoformans lysis via adenylate kinase release; lysis activity, % at 15 µM; C. neoformans lysis, adenylate kinase release luminescence, 4 h; normalised: neutral wells 0, clomiphene wells 100; 360,000 tested, 0.2% active; AID 651654;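 active = mean lysis activity across replicates of at least 80%, whatever share of replicates individually reach that level; inactive = mean lysis activity below 80%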
#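 Assay system: C. neoformans cells. Amount: yeast cell density of 5 × 10^6 cells/mL. Technique: AK luminescence. Buffer or medium: YPD. Times: static 4 h at 37 °C with compound, 1 h detection. Dosing: single-point compound dose. Read-out: lysis from increased AK signal.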
# SIRT5 block: inhibitors of human sirtuin-5 desuccinylase; 330,000 tested, 1.1% active; inhibition, % at 15 µM; AID 652115; Purified SirT5, succinyl-peptide AMC, trypsin-coupled fluorescence; in the data active = inhibition above about 15%
# Target sequence (Q9NXA8 whole entry, looked up): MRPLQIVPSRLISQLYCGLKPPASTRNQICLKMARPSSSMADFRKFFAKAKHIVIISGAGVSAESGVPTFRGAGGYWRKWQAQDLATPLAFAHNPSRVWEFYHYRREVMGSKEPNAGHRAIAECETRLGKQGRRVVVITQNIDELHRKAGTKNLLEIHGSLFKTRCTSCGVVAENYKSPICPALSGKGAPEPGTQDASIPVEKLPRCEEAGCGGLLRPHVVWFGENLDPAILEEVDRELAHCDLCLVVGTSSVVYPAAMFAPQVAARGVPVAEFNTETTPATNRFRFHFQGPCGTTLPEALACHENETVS
# Ecoli rRNA inh: inhibitors of bacterial rRNA selective over humanized ribosomes; E. coli WT GFP vs humanized-ribosome RFP mutants, fluorescence, 24 h; stronger effect = lower value; DMSO median 0, no signal -100; 350,000 tested, 1.6% active; AID 720706; GFP signal change (wild-type ribosome), % (no concentration beside the values);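 active = significant combined selectivity score with lowered wild-type GFP, culture density cut under 30%, mutant RFP and density less affected; inactive = any of these conditions unmet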
# S100A4 inh HTS: inhibitors of human S100A4 binding to myosin IIA peptide | P26447 | 360,000 tested, 0.14% active | inhibition, % at 10.7 µM | S100A4/TAMRA-MyoIIA peptide fluorescence polarization | AID 652163;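 active = mean inhibition of at least 70% across replicates, with every replicate also reaching that level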
# Target sequence (P26447 whole entry, looked up): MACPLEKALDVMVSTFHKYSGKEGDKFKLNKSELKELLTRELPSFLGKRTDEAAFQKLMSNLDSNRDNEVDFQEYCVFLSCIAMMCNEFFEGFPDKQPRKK
#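 Test system: S100A4 monomer protein; Medium: HEPES pH 7.2 with CaCl2, KCl, NaCl, DTT, Triton; Probe or stimulus: TAMRA-labelled myosin IIA heavy-chain peptide probe, 5 nM; Doses: one dose per compound; Times: polarization read 5 min after assay mix addition, stable 5–60 min; Benchmarks: neutral control DMSO, positive control TFP.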
# Numbers without * were called inactive; x = no result given; ! = a repeat was not active. Only some compounds are listed: those with a hit (about 3% of all), similar ones and a draw of the others.
SMILES,Statin myotox sup,PGC1a acetyl inh,Cneo AK release,SIRT5 block,Ecoli rRNA inh,S100A4 inh HTS
COc1ccc(-c2ccccc2C2Cc3nnccc3CN2)cc1 (centres undefined),x,x,x,-2,-2,-7
C[C@@H]1CCCCO[C@H](CN(C)Cc2ccc(C(F)(F)F)cc2)[C@@H](C)CN([C@H](C)CO)C(=O)c2cc(NS(=O)(=O)c3ccc(F)cc3)ccc2O1,x,-10,0,2,-1,1
Cc1ccc(OCCC(=O)OCC(=O)NCCc2ccccc2)cc1,x,x,x,3,-22*,-2
CCCN1C[C@H](C)[C@@H](OC)CN(C)C(=O)c2ccc(NC(=O)c3ccccc3F)cc2OC[C@@H]1C,x,7,x,11,2,12
CN1C(=O)c2cc(NC(=O)c3cccc(F)c3)ccc2OC[C@@H]2O[C@H](CC(=O)N3CCc4ccccc4C3)CC[C@H]21,34,1,0,6,-10,4
O=C(c1cn(-c2ccccc2)nc1-c1cccs1)N1CCOCC1,x,8,-1,x,x,x
Cc1cccc(NC(=O)CNC(=O)c2sc3ccccc3c2Cl)n1,8,x,0,-4,-2,-3
COc1ccc(OC)c(S(=O)(=O)Nc2cccc3ccccc23)c1,x,18,2,-2,-25*,-3
CC(=O)c1cccc(NC(=O)CCCSc2ccccc2)c1,1,-4,0,16*,-13,-1
Cn1c(-c2ccccc2)c(CCO)c2ccccc21,2,-7,1,x,x,x
O=c1cc(CN2CCN(Cc3ccccc3)CC2)c2cc3c(cc2o1)CCC3,115*,16,-2,-1,-4,1
O=c1[nH]c(=S)[nH]c2c1C(c1ccc(Br)cc1)c1c([nH]c(=S)[nH]c1=O)O2,9,0,-1,67*,-1,-4
COc1ccc(NC(=O)N(C)C[C@H]2Oc3cc(-c4cccc(C(=O)N(C)C)c4)ccc3S(=O)(=O)N([C@H](C)CO)C[C@H]2C)cc1,10,4,2,-4,1,5
COc1ccc(S(=O)(=O)Nc2ccc3c(c2)C(=O)N([C@@H](C)CO)C[C@@H](C)[C@@H](CN(C)S(=O)(=O)c2ccc(OC)cc2)OCCCC[C@@H](C)O3)cc1,x,-15,-14,x,-2,x
COCC(=O)N1[C@@H](CO)[C@@H]2c3ccccc3N(C(=O)C3CC3)C[C@@H]21,2,10,-4,-3,5,8
COc1ccc(C=NCCCN2CCOCC2)cc1,88*,1,1,x,x,x
COc1ccc(CCNC(=O)Nc2nc(C(N)COCc3ccccc3)cs2)cc1OC (centres undefined),6,-6,-2,x,-14*,4
COc1ccc(S(=O)(=O)Nc2ccc3c(c2)C(=O)N([C@@H](C)CO)C[C@H](C)[C@@H](CN(C)S(=O)(=O)c2ccc(OC)cc2)OCCCC[C@H](C)O3)cc1,x,-10,-4,x,-4,x
CC(=O)Nc1cccc(C(=O)OCC(=O)c2ccccc2Cl)c1,x,1,x,2,-24*,29
CC(C)N1CCN(Cc2cc(F)ccc2-n2cccn2)CC1CCO (centres undefined),7,10,x,20*,7,-4
CNS(=O)(=O)c1cc(NC(=O)c2cnc(SC)n2-c2ccccc2)ccc1C,9,x,-2,0,-21*,2
CCOc1ccccc1C(=O)NC(C(=O)N(C)c1c(N)n(Cc2ccccc2)c(=O)[nH]c1=O)C(C)C (centres undefined),0,x,1,17*,4,13
Cn1cnnc1SCC(=O)Nc1ccc(S(=O)(=O)N2CCCC2)cc1,-5,-29,-1,0,9,10
COc1ccc2c(=O)c(C(=O)NCCc3ccccc3)c[nH]c2c1,-7,x,-1,0,-27*,-3
CN(C)c1ccc(C=C2SC(=S)NC2=O)cc1,-1,51*,4,-1,6,4
SMILES,Statin myotox sup,PGC1a acetyl inh,Cneo AK release,SIRT5 block,Ecoli rRNA inh,S100A4 inh HTS
Cc1c(Cc2ccccc2)c(=O)oc2cc(OCC(=O)NC(Cc3ccc(Cl)cc3)C(=O)O)ccc12 (centres undefined),3,-4,0,-23,-27*,1
COc1ccccc1NC(=O)CN1CCN(C(=O)C2CCCO2)CC1 (centres undefined),x,9,2,46*,11,-4
CCN(Cc1ccccc1)c1ccc(/C=N/NS(=O)(=O)c2ccc(C)c([N+](=O)[O-])c2)cc1,x,x,x,1,-34*,-5
COc1cccc(CN(C)CCCn2ccc(NC(=O)OCc3ccccc3)nc2=O)c1,-5,7,-1,-1,-1,4
CCCNC(=O)C[C@H]1C[C@@H]2c3cc(NC(=O)Nc4ccc(OC)cc4)ccc3O[C@@H]2[C@H](CO)O1,11,4,-62,x,1,-16
Cc1ccc(S(=O)(=O)N2C(=O)[C@@H]3Cc4ccccc4CN3C2=O)cc1,16,x,1,17*,19,-6
O=C(NCC(=O)N1CCN(C(c2ccccc2)c2ccccc2)CC1)c1ccccc1Br,24,2,6,20*,-2,-1
CC(=O)Nc1sc(N/N=C/c2ccc(C)cc2)nc1-c1ccc(C)cc1,x,x,x,1,-1,0
Cc1cccc(OCCC(=O)Nc2ccc(S(=O)(=O)N3CCCC3)cc2)c1,109*,-28,5,x,x,x
Cc1ccc(S(=O)(=O)Nc2ccc3c(c2)C(=O)N([C@@H](C)CO)C[C@@H](C)[C@H](CN(C)S(=O)(=O)c2ccccc2)OCCCC[C@@H](C)O3)cc1,x,-16,-2,9,-3,-2
Cn1cc([N+](=O)[O-])c(C(=O)Nc2nc(-c3ccc(Cl)cc3)cs2)n1,x,63*,2,x,x,x
Cc1ccc(-c2nnc(-c3ccccc3)c(-c3ccccc3)n2)cc1,x,x,1,-3,12,1
CCCNC(=O)N[C@@H]1CC[C@@H](CC(=O)NC2CCC2)O[C@H]1CO,-11,-4,x,x,-1,x
Cc1cccc(OCCC(=O)Nc2ccc(C)c(S(=O)(=O)N3CCCCC3)c2)c1,x,-5,-2,0,-5,-5
